According to the array DNA melting data of Ke et al. (doi:10.1101/2024.01.08.574731):

Experiments:
[1] = melting temperature; fluorescence melt of hairpins on a sequencing array, two-state fit, raised by 9.35 °C to match UV melts; conditions: sodium 0.088 M
Procedure, shortened: (§1)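 Folding enthalpy and melting temperature were estimated with bootstrapped two-state fits and combined across four replicates by inverse-variance weighting, with fitted temperatures raised by 9.35 °C to match UV melts. The data were Cy3 fluorescence of library hairpins, with annealed Cy3 and quencher oligos, on a sequenced MiSeq flow cell in 50 mM Na-HEPES pH 8.0, 25 mM NaCl, imaged in 2.5 °C steps up to 60 °C and normalised to pre-quench Cy3 and control constructs.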

[2] = folding enthalpy; higher = less favourable; fluorescence melt of hairpins on a sequencing array, two-state fit; conditions: sodium 0.088 M
Procedure, shortened: as §1

Sequence	Tm [1] [°C]	folding enthalpy [2] [kcal/mol]
GAGCGGGGAAACCTGCTC ((((.((....)).))))	57.3	-30.6
GAGCGTCCGAAAGGACTC (((..(((....))))))	30.7	-7.91
GAGCGTGGAAACACACTC (((.(((....))).)))	45.9	-30.5
GAGCGTGGAAACACGTTC ((.((((....)))).))	52.5	-24.7
GAGCGTGGAAACATGCTC ((((.((....)).))))	55	-55.5
GAGCGTGGAAACGCGTTC ((.((.(....).)).))	51.7	-12.1
GAGCTACGAAAGTATCTC (((.(((....))).)))	36.9	-25.1
GAGCTCGCGAAAGCGCTC (((..(((....))))))	41.8	-14.2
GAGCTCGGAAACAAGCTC (((((.(....).)))))	43	-30
GAGCTCGGAAACGAGCCC (.(((((....))))).)	59.5	-7.56
GAGCTCGGAAACGAGTTC ((.((((....)))).))	53	-29.1
GAGCTCGGAAACGGGCTC ((((.((....)).))))	60.7	-44.2
GAGCTGAAAAGCTC (((((....)))))	57.2	-27.2
GAGCTGCCGAAAGGCCTC (((..(((....))))))	32.7	-11.3
GAGCTGCGAAAGCAACTC (((.(((....))).)))	51.2	-31.8
GAGCTGGCGAAAGCCCTC (((..(((....))))))	36.6	-5.81
GAGCTGGGAAACTAGCTC (((((.(....).)))))	52.5	-38.7
GAGCTTGAAAAAGCTC ((((((....))))))	58.1	-41.6
GAGCTTGCGAAAGCACTC (((..(((....))))))	39.7	-10.9
GAGGACGAAAGTCAGCTC ((((((....)))..)))	42	-15
GAGGACGAAAGTCATCTC ((((((....)))..)))	51.8	-19.1
GAGGACGAAAGTCCACTC ((((((....)))..)))	52.4	-12.7
GAGGACGAAAGTCCGCTC ((((((....)))..)))	67.5	-12.1

Sequence	Tm [1] [°C]	folding enthalpy [2] [kcal/mol]
GAGGACGGAAACGTCTTC ((.((((....)))).))	47.3	-17.8
GAGGAGAAATCCTC (((((....)))))	43.4	-21.8
GAGGAGCGAAAGCTCTC (((.(((....))))))	48.2	-9.17
GAGGAGCGAAAGCTGCTC (((.(((....))).)))	63.7	-34
GAGGAGGAAACTCCTC ((((((....))))))	55.9	-31.2
GAGGCAGGAAACTACCTC ((((.((....)).))))	40.3	-26.9
GAGGCAGGAAACTGCCCC (.(((((....))))).)	44.2	-9.1
GAGGCAGGAAACTGCTTC ((.((((....)))).))	47.7	-18
GAGGCCCGAAAGGGCTC (((.(((....))))))	57.9	-9.95
GAGGCCGAAAGGCAACTC ((((((....)))..)))	46.7	-14.2
GAGGCCGAAAGGCGCTC ((((((....))).)))	57	-13.8
GAGGCCGAAAGGCTCCTC ((((((....)))..)))	40.8	-10.2
GAGGCCGGAAACGGTCTC (((.(((....))).)))	64.8	-36
GAGGCGGCGAAAGCCCTC (((..(((....))))))	43.1	-11
GAGGCGGGAAACCACCCC (.((.((....)).)).)	27.8	-13.6
GAGGCGGGAAACCGTCTC (((.(((....))).)))	56.8	-38.3
GAGGCGGGAAACTGCCTC (((((.(....).)))))	61.1	-39.1
GAGGCTCCGAAAGGACTC (((..(((....))))))	34.4	-15.5
GAGGGAGGAAACTCCCTC (((((((....)))))))	62.9	-41.1
GAGGGCCGAAAGGCCTC (((.(((....))))))	52.6	-9.74
GAGGGCCGAAAGGCTCTC (((.(((....))).)))	67	-30.6
GAGGGCGAAAGCCAGCTC ((((((....)))..)))	46.7	-13.7
GAGGGCGAAAGCCATCTC ((((((....)))..)))	65.6	-16.2

Sequence	Tm [1] [°C]	folding enthalpy [2] [kcal/mol]
GAGGGCGAAAGCCCCCTC ((((((....)))..)))	42.7	-7.33
GAGGGCGAAAGCCTCCTC ((((((....)))..)))	40.5	-9.66
GAGGGCGAAAGCCTCTC ((((((....))).)))	53.2	-16.1
GAGGGCGAAAGCCTTCTC ((((((....)))..)))	52	-16.6
GAGGGCGCGAAAGCGCTC (((..(((....))))))	42.5	-7.69
GAGGGCGGAAACACCCCC (.(((.(....).))).)	30.9	-16.4
GAGGGCGGAAACGCTCTC (((.(((....))).)))	57.2	-31.9
GAGGGGGGAAACCCCCCC (.(((((....))))).)	52.5	-8.39
GAGGTACGAAAGTACTC (((.(((....))))))	45.8	-13.6
GAGGTACGAAAGTAGCTC (((.(((....))).)))	57.9	-44.4
GAGGTACGAAAGTATCTC (((.(((....))).)))	50.5	-32.3
GAGGTAGGAAACTACCCC (.(((((....))))).)	39.1	-12.1
GAGGTAGGAAACTACCTC (((((((....)))))))	60	-37.2
GAGGTCGGAAACGACCCC (.(((((....))))).)	48.3	-9.23
GAGGTCGGAAACGACTTC ((.((((....)))).))	48.6	-20.9
GAGGTGACGAAAGTCCTC (((..(((....))))))	34.9	-17.6
GAGGTGGGAAACCACTTC ((.((((....)))).))	46	-21.4
GAGGTGGGAAACCGCCTC ((((.((....)).))))	57.1	-46.9
GAGGTTCCGAAAGGACTC (((..(((....))))))	31.6	-14.9
GAGGTTGCGAAAGCACTC (((..(((....))))))	33.9	-11.3
GAGGTTGGAAACAGTCTC (((..((....))..)))	25.6	-10.1
GAGTAACCGAAAGGTCTC (((..(((....))))))	33.2	-16.7
GAGTAACGAAAGTTTCTC (((.(((....))).)))	40.3	-30.1

Sequence	Tm [1] [°C]	folding enthalpy [2] [kcal/mol]
GAGTAAGGAAACTTACCC (.(((((....))))).)	28.4	-14.6
GAGTACCCGAAAGGGCTC (((..(((....))))))	32.4	-15.3
GAGTACGAAAGTAAACTC ((((((....)))..)))	35.9	-26.2
GAGTACGAAAGTAATCTC ((((((....)))..)))	42.5	-27.2
GAGTACGAAAGTACACTC ((((((....)))..)))	48.3	-16.2
GAGTACGAAAGTACCCTC ((((((....)))..)))	38.6	-13.2
GAGTACGAAAGTAGACTC ((((((....)))..)))	35.8	-16.8
GAGTACGAAAGTATACTC ((((((....)))..)))	34.4	-19.7
GAGTACGGAAACGTACCC (.(((((....))))).)	42.2	-15.5
GAGTAGCGAAAGCTTCTC (((.(((....))).)))	47.2	-26.4
GAGTAGGAAACTACTC ((((((....))))))	51.1	-30.1
GAGTAGGCGAAAGCCCTC (((..(((....))))))	35.4	-10.8
GAGTAGGGAAACCTACTC (((((((....)))))))	57	-46.6
GAGTAGGGAAACTTACTC (((((.(....).)))))	35.5	-25.6
GAGTATGCGAAAGCACTC (((..(((....))))))	38.8	-14.9
GAGTATGGAAACATACTC (((((((....)))))))	54.4	-37.6
GAGTCACGAAAGTGCCTC (((.(((....))).)))	50	-23.5
GAGTCACGAAAGTGGCTC (((.(((....))).)))	64.7	-39.4
GAGTCCGAAAGGAACTC ((((((....))).)))	50.7	-27.7
GAGTCCGAAAGGATCCTC ((((((....)))..)))	34.1	-12.1
GAGTCCGGAAACGGACCC (.(((((....))))).)	46.2	-9.42
GAGTCCGGAAACGGGTTC ((..(((....)))..))	33.6	-16.1
